Data taken from ChEMBL document CHEMBL5058577, “EUbOPEN Chemogenomics Library 2 (Multiplex)” (2022).

Test system: HEK-293T
Assay: Multiplex assay against HEK293T
Assay type: toxicity, cell-based
Details: human
In short: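 At seeding, live cells were stained with Hoechst33342, BioTracker Green Microtubule Cytoskeleton Dye, MitoTracker Red and Annexin V Alexa Fluor 680. After compound addition they were imaged on a CQ1 microscope at 37°C and 5% CO2, and CellPathfinder machine-learning gating sorted them into Hoechst high-intensity objects or normal cells, with normal cells further split into healthy, pyknosed or fragmented nuclei and pyknosed cells into mitotic or apoptotic. Tubulin, mitochondrial-mass and membrane-permeability phenotypes are given as per cents of cells with healthy nuclei.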

[1] = 12 h, 1 µM, compound concentration 1 uM, replicate 1
[2] = 12 h, 1 µM, compound concentration 1 uM, replicate 2
[3] = 12 h, 10 µM, compound concentration 10 uM, replicate 1
[4] = 12 h, 10 µM, compound concentration 10 uM, replicate 2
[5] = 24 h, 1 µM, compound concentration 1 uM, replicate 1
[6] = 24 h, 1 µM, compound concentration 1 uM, replicate 2
[7] = 24 h, 10 µM, compound concentration 10 uM, replicate 1
[8] = 24 h, 10 µM, compound concentration 10 uM, replicate 2
[9] = 48 h, 1 µM, compound concentration 1 uM, replicate 1
[10] = 48 h, 1 µM, compound concentration 1 uM, replicate 2
[11] = 48 h, 10 µM, compound concentration 10 uM, replicate 1
[12] = 48 h, 10 µM, compound concentration 10 uM, replicate 2

COc1ccc2[nH]c(I)c(CCNC(C)=O)c2c1 [IODOMELATONIN]
Population Apoptotic (%) [1]: 42% | Population Fragmented Nuclei (%) [1]: 4% | Population Healthy Nuclei (%) [1]: 80% | Population Hoechst High Intensity Objects (%) [1]: 5% | Population Membrane Permeable-Phenotype (%) [1]: 1% | Population Mitochondria Different-Phenotype (%) [1]: 43% | Population Mitotic Cells (%) [1]: 57% | Population Normal (%) [1]: 94% | Population Pyknosed Nuclei (%) [1]: 14% | Population Tubulin-Different-Phenotype (%) [1]: 35% | Total Cell Count [1]: 388 | Population Apoptotic (%) [2]: 59% | Population Fragmented Nuclei (%) [2]: 5% | Population Healthy Nuclei (%) [2]: 84% | Population Hoechst High Intensity Objects (%) [2]: 7% | Population Membrane Permeable-Phenotype (%) [2]: 0% | Population Mitochondria Different-Phenotype (%) [2]: 64% | Population Mitotic Cells (%) [2]: 40% | Population Normal (%) [2]: 92% | Population Pyknosed Nuclei (%) [2]: 10% | Population Tubulin-Different-Phenotype (%) [2]: 32% | Total Cell Count [2]: 400 | Population Apoptotic (%) [3]: 38% | Population Fragmented Nuclei (%) [3]: 11% | Population Healthy Nuclei (%) [3]: 77% | Population Hoechst High Intensity Objects (%) [3]: 8% | Population Membrane Permeable-Phenotype (%) [3]: 0% | Population Mitochondria Different-Phenotype (%) [3]: 52% | Population Mitotic Cells (%) [3]: 61% | Population Normal (%) [3]: 91% | Population Pyknosed Nuclei (%) [3]: 10% | Population Tubulin-Different-Phenotype (%) [3]: 29% | Total Cell Count [3]: 445 | Population Apoptotic (%) [4]: 46% | Population Fragmented Nuclei (%) [4]: 8% | Population Hoechst High Intensity Objects (%) [4]: 12% | Population Mitochondria Different-Phenotype (%) [4]: 62% | Population Mitotic Cells (%) [4]: 53% | Population Normal (%) [4]: 87% | Population Pyknosed Nuclei (%) [4]: 14% | Population Tubulin-Different-Phenotype (%) [4]: 25% | Total Cell Count [4]: 316 | Population Apoptotic (%) [5]: 38% | Population Fragmented Nuclei (%) [5]: 8% | Population Healthy Nuclei (%) [5]: 80% | Population Hoechst High Intensity Objects (%) [5]: 3% | Population Membrane Permeable-Phenotype (%) [5]: 1% | Population Mitochondria Different-Phenotype (%) [5]: 24% | Population Mitotic Cells (%) [5]: 61% | Population Normal (%) [5]: 96% | Population Pyknosed Nuclei (%) [5]: 11% | Population Tubulin-Different-Phenotype (%) [5]: 23% | Total Cell Count [5]: 511 | Population Apoptotic (%) [6]: 44% | Population Fragmented Nuclei (%) [6]: 9% | Population Healthy Nuclei (%) [6]: 78% | Population Hoechst High Intensity Objects (%) [6]: 8% | Population Membrane Permeable-Phenotype (%) [6]: 0% | Population Mitochondria Different-Phenotype (%) [6]: 37% | Population Mitotic Cells (%) [6]: 55% | Population Normal (%) [6]: 91% | Population Tubulin-Different-Phenotype (%) [6]: 14% | Total Cell Count [6]: 497 | Population Apoptotic (%) [7]: 32% | Population Fragmented Nuclei (%) [7]: 11% | Population Healthy Nuclei (%) [7]: 77% | Population Hoechst High Intensity Objects (%) [7]: 5% | Population Membrane Permeable-Phenotype (%) [7]: 1% | Population Mitochondria Different-Phenotype (%) [7]: 31% | Population Mitotic Cells (%) [7]: 67% | Population Normal (%) [7]: 94% | Population Pyknosed Nuclei (%) [7]: 10% | Population Tubulin-Different-Phenotype (%) [7]: 25% | Total Cell Count [7]: 568 | Population Apoptotic (%) [8]: 40% | Population Fragmented Nuclei (%) [8]: 5% | Population Healthy Nuclei (%) [8]: 81% | Population Hoechst High Intensity Objects (%) [8]: 9% | Population Membrane Permeable-Phenotype (%) [8]: 0% | Population Mitochondria Different-Phenotype (%) [8]: 48% | Population Mitotic Cells (%) [8]: 59% | Population Normal (%) [8]: 90% | Population Pyknosed Nuclei (%) [8]: 12% | Population Tubulin-Different-Phenotype (%) [8]: 21% | Total Cell Count [8]: 360 | Population Apoptotic (%) [9]: 26% | Population Fragmented Nuclei (%) [9]: 12% | Population Healthy Nuclei (%) [9]: 79% | Population Hoechst High Intensity Objects (%) [9]: 4% | Population Membrane Permeable-Phenotype (%) [9]: 1% | Population Mitochondria Different-Phenotype (%) [9]: 19% | Population Mitotic Cells (%) [9]: 73% | Population Normal (%) [9]: 95% | Population Pyknosed Nuclei (%) [9]: 7% | Population Tubulin-Different-Phenotype (%) [9]: 16% | Total Cell Count [9]: 770 | Population Apoptotic (%) [10]: 31% | Population Hoechst High Intensity Objects (%) [10]: 5% | Population Mitochondria Different-Phenotype (%) [10]: 22% | Population Mitotic Cells (%) [10]: 68% | Population Normal (%) [10]: 94% | Population Pyknosed Nuclei (%) [10]: 8% | Population Tubulin-Different-Phenotype (%) [10]: 14% | Total Cell Count [10]: 622 | Population Apoptotic (%) [11]: 23% | Population Fragmented Nuclei (%) [11]: 16% | Population Healthy Nuclei (%) [11]: 77% | Population Hoechst High Intensity Objects (%) [11]: 1% | Population Membrane Permeable-Phenotype (%) [11]: 1% | Population Mitochondria Different-Phenotype (%) [11]: 16% | Population Mitotic Cells (%) [11]: 76% | Population Normal (%) [11]: 98% | Population Pyknosed Nuclei (%) [11]: 5% | Population Tubulin-Different-Phenotype (%) [11]: 11% | Total Cell Count [11]: 860 | Population Apoptotic (%) [12]: 25% | Population Fragmented Nuclei (%) [12]: 15% | Population Healthy Nuclei (%) [12]: 75% | Population Hoechst High Intensity Objects (%) [12]: 2% | Population Membrane Permeable-Phenotype (%) [12]: 0% | Population Mitochondria Different-Phenotype (%) [12]: 24% | Population Mitotic Cells (%) [12]: 74% | Population Normal (%) [12]: 97% | Population Pyknosed Nuclei (%) [12]: 9% | Population Tubulin-Different-Phenotype (%) [12]: 16% | Total Cell Count [12]: 613
